Measurements reported in ChEMBL document CHEMBL1123566, “Synthesis and cardiac electrophysiological activity of 2- and 3-[(substituted phenyl)alkyl]quinuclidines. Structure-activity relationships” (1987).
Where “and” joins values, the source holds several entries; their conditions need not be identical. Equal values may be shown once.

Legend:
[1] = system: Canis familiaris; assay: Conduction time was determined by intraduodenal administration of two dosages of 10 mg/kg of compound in anesthetized dogs. Value was reported for experiment 1; assay type: functional, Canis lupus familiaris
How it was run: (§1)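 Anesthetized dogs given the compound intraduodenally, generally as two doses with the second a cumulative total (low/high). FRP and CT measured at 15, 30 and 45 min after dosing. HR and BP taken during nonpacing intervals. Values are percent change from control per animal. Activity criterion is FRP or CT prolonged ≥12%. Vehicle: 5% dextrose in water/tragacanth.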

[2] = system: Canis familiaris; assay: Conduction time was determined by intraduodenal administration of two dosages of 1 mg/kg (low dose) of compound in anesthetized dogs. Value was reported for experiment 2; assay type: functional, Canis lupus familiaris; how it was run: as §1
[3] = system: Canis familiaris; assay: Conduction time was determined by intraduodenal administration of two dosages of 3 mg/kg (high dose) of compound in anesthetized dogs. Value was reported for experiment 2; assay type: functional, Canis lupus familiaris; how it was run: as §1
[4] = system: Canis familiaris; assay: Conduction time was determined by intraduodenal administration of two dosages of 3 mg/kg (low dose) of compound in anesthetized dogs. Value was reported for experiment 1; assay type: functional, Canis lupus familiaris
How it was run: (§2)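 Anesthetized dogs; compound given intraduodenally, generally as two doses, the second a cumulative (high) dose. LV functional refractory period and conduction time measured 15, 30 and 45 min after dosing; heart rate and blood pressure measured during nonpacing intervals. Values are % change from control, given per individual animal. Active if FRP or CT prolonged by ≥12%.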

[5] = system: Canis familiaris; assay: Heart rate was determined by intraduodenal administration of two dosages of 3 mg/kg of (high dose) compound in anesthetized dogs. Value was reported for experiment 2; assay type: functional, Canis lupus familiaris; how it was run: as §1
[6] = system: Canis familiaris; assay: Heart rate was determined by intraduodenal administration of two dosages of 3 mg/kg of (low dose) compound in anesthetized dogs. Value was reported for experiment 1; assay type: functional, Canis lupus familiaris; how it was run: as §2
[7] = system: Canis familiaris; assay: Left ventricular refractory period was determined by intraduodenal administration of two dosages of 1 mg/kg of (low dose) compound in anesthetized dogs. Value was reported for experiment 3; assay type: functional, Canis lupus familiaris, Cardiac ventricle
How it was run: (§3)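 Anesthetized dogs, usually given two intraduodenal doses, with the second dose cumulative (low/high). Left ventricular FRP and CT were determined at 15, 30 and 45 min after dosing. HR and BP were measured during nonpacing intervals. Values are % change from control at low/high dose, for individual animals. The vehicle-stability set used 5% dextrose in water/tragacanth (n = 8).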

[8] = system: Canis familiaris; assay: Heart rate was determined by intraduodenal administration of two dosages of 10 mg/kg of (high dose) compound in anesthetized dogs. Value was reported for experiment 1; assay type: functional, Canis lupus familiaris; how it was run: as §2
[9] = system: Canis familiaris; assay: Heart rate was determined by intraduodenal administration of two dosages of 10 mg/kg of (high dose) compound in anesthetized dogs. Value was reported for experiment 3; assay type: functional, Canis lupus familiaris; how it was run: as §1
[10] = system: Canis familiaris; assay: Heart rate was determined by intraduodenal administration of two dosages of 1 mg/kg of (low dose) compound in anesthetized dogs. Value was reported for experiment 2; assay type: functional, Canis lupus familiaris; how it was run: as §1
[11] = system: Canis familiaris; assay: Left ventricular refractory period was determined by intraduodenal administration of two dosages of 10 mg/kg of (high dose) compound in anesthetized dogs. Value was reported for experiment 1; assay type: functional, Canis lupus familiaris, Cardiac ventricle
How it was run: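 Anesthetized dogs received two intraduodenal doses, the second cumulative (low dose/high dose). Left ventricular FRP and CT were measured 15, 30 and 45 min after dosing. Heart rate and mean blood pressure were taken during nonpacing intervals. Values are percent change from control. The vehicle was 5% dextrose in water/tragacanth. Activity was defined as ≥12% prolongation of FRP or CT.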

[12] = system: Canis familiaris; assay: Left ventricular refractory period was determined by intraduodenal administration of two dosages of 3 mg/kg of (high dose) compound in anesthetized dogs. Value was reported for experiment 3; assay type: functional, Canis lupus familiaris, Cardiac ventricle; how it was run: as §3
[13] = system: Canis familiaris; assay: Mean arterial blood pressure was determined by intraduodenal administration of two dosages of 1 mg/kg of (low dose) compound in anesthetized dogs. Value was reported for experiment 2; assay type: functional, Canis lupus familiaris; how it was run: as §3
[14] = system: Canis familiaris; assay: Mean arterial blood pressure was determined by intraduodenal administration of two dosages of 1 mg/kg of (low dose) compound in anesthetized dogs. Value was reported for experiment 3; assay type: functional, Canis lupus familiaris; how it was run: as §3
[15] = species on record: Canis familiaris; assay: In vitro electrophysiological evaluation in canine cardiac ventricular muscle reported as % change for the functional refractory period (FRP) concentration range of 0.1-10 uM; parameters: species or system Canis lupus familiaris, Muscle tissue
How it was run: (§4)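 Canine right ventricular/papillary muscle strips in oxygenated Tyrode's, extracellular extra-stimulus conduction-interval method. FRP and CT are read from conduction-interval curves before and during rising concentrations. Compound is a 10 mM aqueous stock diluted into Tyrode's. Each strip is used once as its own control. Readouts are percent change from control at 10 μM, plus the maximum change with its concentration.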

[16] = species on record: Canis familiaris; assay: In vitro electrophysiological evaluation in canine cardiac ventricular muscle reported as % change for the functional refractory period (FRP) concentration range of 0.1-100 uM; parameters: species or system Canis lupus familiaris, Muscle tissue
How it was run: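 Canine right ventricle and papillary muscle strips in oxygenated Tyrode's solution, fitted with stimulating and recording electrodes. The extra-stimulus conduction-interval method was adapted for in vitro use. FRP and CT were read from a conduction-interval curve before and after various compound concentrations, and expressed as percent change from control. Compounds were taken from 10 mM deionized-water stock into Tyrode's. Each strip was used once as its own control.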

[17] = species on record: Canis familiaris; assay: In vitro electrophysiological evaluation in canine cardiac ventricular muscle reported as % change for conduction time(CT) at 0.1-100 uM concentration range; assay type: functional, Canis lupus familiaris, Muscle tissue; how it was run: as §4
[18] = species on record: Canis familiaris; assay: In vitro electrophysiological evaluation in canine cardiac ventricular muscle reported as % change for conduction time(CT) at 0.1-100 uM concentration range; Minimal (<IO%increase or a decrease in CT); assay type: functional, Canis lupus familiaris, Muscle tissue
[19] = species on record: Canis familiaris; assay: In vitro electrophysiological evaluation in canine cardiac ventricular muscle reported as % change for conduction time(CT) at 0.1-10 uM concentration range; Minimal (<IO%increase or a decrease in CT); assay type: functional, Canis lupus familiaris, Muscle tissue; how it was run: as §4
[20] = species on record: Canis familiaris; assay: In vitro electrophysiological evaluation in canine cardiac ventricular muscle reported as maximum % change for functional refractory period (FRP) at 0.1-10 uM concentration range; parameters: species or system Canis lupus familiaris, Muscle tissue
[21] = species on record: Canis familiaris; assay: In vitro electrophysiological activity in canine cardiac Purkinje fibres given as maximum % change for action potential duration at 0.1-10 uM concentration; assay type: functional, Canis lupus familiaris, Purkinje fiber
How it was run: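 Canine cardiac Purkinje fibres, intracellular recording at 1 s basic cycle length, over cumulative concentration ranges. Compound 10 mM stock in deionized water diluted into Tyrode's. Each fibre used once as its own control. Value is the maximum % change from control in APD at 95% repolarization, with the concentration where it occurred; both values given if a biphasic response (>20% reversal) occurred.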

[22] = species on record: Canis familiaris; assay: In vitro electrophysiological evaluation in canine cardiac Purkinje fibres reported as % change for action potential duration at 0.1-10 uM concentration range; assay type: functional, Canis lupus familiaris, Purkinje fiber
How it was run: (§5)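 Canine cardiac Purkinje fibres, intracellular microelectrode recording, paced at a basic cycle length of 1 s. APD95 and Vmax read simultaneously. Compound: 10 mM stock in deionized water, diluted into Tyrode's solution, tested over the stated concentration range. Each fibre used once as its own control. Result is % change from control, given at 10 µM or as the maximum with its concentration. M = <10% decrease or an increase in Vmax.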

[23] = species on record: Canis familiaris; assay: In vitro electrophysiological evaluation in canine cardiac Purkinje fibres reported as % change for action potential duration at 1-100 uM concentration range; assay type: functional, Canis lupus familiaris, Purkinje fiber
How it was run: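 Canine cardiac Purkinje fibers, intracellular recording, paced at a basic cycle length of 1 s. APD95 and Vmax are recorded together across cumulative concentrations. Compound is a 10 mM aqueous stock diluted into Tyrode's solution. Each fiber is used once as its own control. Readouts are percent change from control at 10 μM, and the maximum change with the concentration where it occurred.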

[24] = species on record: Canis familiaris; assay: In vitro electrophysiological evaluation in canine cardiac Purkinje fibres reported as % change for action potential duration at 0.1-100 uM concentration range; assay type: functional, Canis lupus familiaris, Purkinje fiber; how it was run: as §5

CCCCCCC[N+](CC)(CC)CCCCc1ccc(Cl)cc1.O=P([O-])(O)O [CLOFILIUM PHOSPHATE]
CT [1]: -7%
CT [2]: -5%
CT [3]: -7%
CT [4]: -4%
HR [5]: -6%
HR [6]: -9%
LV FRP [7]: 4%
HR [8]: -24%
HR [9]: -11%
HR [10]: -2%
LV FRP [11]: 22%
LV FRP [12]: 4%
Mean blood pressure [13]: -2%
Mean blood pressure [14]: -3%
FRP [15]: 38%
FRP [16]: 11% and 5%
CT [17]: 11%
CT [18]: <10%
CT [19]: <10%
FRP [20]: 38%
APD95 [21]: 52%
APD95 [22]: 52%
APD95 [23]: 49% and 18%
APD95 [24]: 48% and 46%
